# Measurements collected from several papers.
# Lines come from different studies, so protocols differ. pIC50: −log10 of the molar value.
# MAOB: Amine oxidase [flavin-containing] B (MAOB, Homo sapiens, UniProt P27338)
SMILES,target,assay,conditions,pIC50
O=[N+]([O-])c1cc(Cl)c(O)c(Cl)c1,"Sulfotransferase 1A1 (SULT1A1, Homo sapiens, UniProt P50225)","enzyme activity, inhibitor",,6.61
[Ba+2].[Cl-].[Cl-],"Inward rectifier potassium channel 2 (KCNJ2, Homo sapiens, UniProt P63252)","ion current, inhibitor",,5.09
COc1ccc(/C=C/C(=O)N2CCN(Cc3ccccc3)CC2)cc1OC,MAOB,"enzyme activity, inhibitor, fluorescence",,5.72
C#CCNc1nc(NCCCCC2CCN(Cc3ccccc3)CC2)c(C#N)c(-c2ccccc2)c1C#N,MAOB,"enzyme activity, inhibitor, fluorescence",with preincubation,< 4.00
CSCC[C@@H]1NC(=O)[C@H](Cc2c[nH]c3ccccc23)NC(=O)[C@H](CCCCN)NC(=O)[C@@H](NC(=O)[C@H](C)N)CSSC[C@@H](C(=O)NCC(=O)NCC(=O)NCC(N)=O)NC(=O)[C@H](Cc2ccc(O)cc2)NC(=O)CNC(=O)[C@H](CCC(=O)O)NC(=O)[C@H](CCC(=O)O)NC1=O,"Lysine-specific demethylase 4C (KDM4C, Homo sapiens, UniProt Q9H3R0)","enzyme activity, inhibitor, TR-FRET",,~3.28
Cc1cc(SCc2sc(-c3ccc(C(F)(F)F)c(F)c3)nc2C)ccc1OCC(=O)O,"Retinoic acid receptor RXR-alpha (RXRA, Homo sapiens, UniProt P19793)","reporter gene, antagonist, luciferase",,4.64
C#CCNc1nc(NCCCC2CCN(Cc3ccccc3)CC2)c(C#N)cc1C#N,MAOB,"enzyme activity, inhibitor, fluorescence",with preincubation,< 4.00
COc1ncccc1-c1cnn2ccc(N3CCN(C(=O)OC(C)C)CC3)nc12,MAOB,"enzyme activity, inhibitor",,< 4.52
C#CCN(C)c1nc(NCCCC2CCN(Cc3ccccc3)CC2)c(C#N)cc1C#N,MAOB,"enzyme activity, inhibitor, fluorescence",with preincubation,5.21
COc1cc(C(=O)N2CC[C@@H](O)[C@@H](N)C2)cc2nc(-c3cc4ccccc4n3CC3CC3)n(C)c12,MAOB,"enzyme activity, inhibitor",,4.80
C#CCNc1nc(NCCCCC2CCN(Cc3ccccc3)CC2)c(C#N)cc1C#N,MAOB,"enzyme activity, inhibitor, fluorescence",with preincubation,< 4.30
O=c1c2ccccc2[nH]c(=S)n1-c1ccccc1,"Serine protease 1 (PRSS1, Bos taurus, UniProt P00760)","enzyme activity, inhibitor",,4.07
